ChEMBL document CHEMBL4316620, “Dihydropyrrolones as bacterial quorum sensing inhibitors” (Bioorg Med Chem Lett, 2019)

Experiments:
[1] = Inhibition of quorum sensing system in Pseudomonas aeruginosa MH602 PlasB::gfp at 62.5 uM incubated for 15 hrs by GFP reporter gene assay
In short: (§1)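 Reporter strain P. aeruginosa PlasB::gfp (PAMH602) makes its own AHL; lasB promoter drives GFP-ASV. Cultures incubated with compound over 250–31.25 µM at 37 °C for 15 h, then GFP fluorescence read at 535 nm. QSI expressed as % relative to untreated PAMH602 negative control. Furanone positive control.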

[2] = Inhibition of quorum sensing system in Pseudomonas aeruginosa MH602 PlasB::gfp at 125 uM incubated for 15 hrs by GFP reporter gene assay; in short: as §1
[3] = tested on: Pseudomonas aeruginosa; assay: Toxicity in Pseudomonas aeruginosa MH602 PlasB::gfp assessed as inhibition of bacterial growth at 250 uM incubated for 15 hrs by spectrophotometry; format: organism-based; details: MH602, 15 h, read-out: GI
[4] = tested on: Pseudomonas aeruginosa; assay: Toxicity in Pseudomonas aeruginosa MH602 PlasB::gfp assessed as inhibition of bacterial growth at 62.5 uM incubated for 15 hrs by spectrophotometry; format: organism-based; details: MH602, 15 h, read-out: GI
[5] = tested on: Pseudomonas aeruginosa; assay: Toxicity in Pseudomonas aeruginosa MH602 PlasB::gfp assessed as inhibition of bacterial growth at 125 uM incubated for 15 hrs by spectrophotometry; format: organism-based; details: MH602, 15 h, read-out: GI
[6] = tested on: Pseudomonas aeruginosa; assay: Toxicity in Pseudomonas aeruginosa MH602 PlasB::gfp assessed as inhibition of bacterial growth at 31.25 uM incubated for 15 hrs by spectrophotometry; format: organism-based; details: MH602, 15 h, read-out: GI
[7] = Inhibition of quorum sensing system in Pseudomonas aeruginosa MH602 PlasB::gfp at 31.25 uM incubated for 15 hrs by GFP reporter gene assay; in short: as §1
[8] = tested on: Pseudomonas aeruginosa; assay: Inhibition of biofilm formation in Pseudomonas aeruginosa PAO1 at 250 uM incubated for 6 hrs by crystal violet staining based method; format: functional; details: PAO1, 6 h
In short: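 P. aeruginosa PA01 biofilm. Cultures grown with or without test compound for 6 h. Biofilm biomass quantified by crystal violet staining (OD550). % inhibition calculated relative to DMSO control.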

[9] = Inhibition of quorum sensing system in Pseudomonas aeruginosa MH602 PlasB::gfp at 250 uM incubated for 15 hrs by GFP reporter gene assay; in short: as §1

| SMILES | inhibition [1] | inhibition [2] | inhibition at 250 µM [3] | inhibition at 62.5 µM [4] | inhibition at 125 µM [5] | inhibition at 31.25 µM [6] | inhibition [7] | inhibition at 250 µM [8] | inhibition [9] |
| --- | --- | --- | --- | --- | --- | --- | --- | --- | --- |
| C=C1NC(=O)C=C1c1ccccc1 | 31.6% | 59% | ≤ 15% | ≤ 15% | ≤ 15% | ≤ 15% | 19.6% | 47.6% | 71.5% |
| O=C1C=C(Br)/C(=C/Br)O1 | 77% | 83.1% | > 30% | > 30% | > 30% | 15 to 30% | 65.9% | 87.9% | 87.5% |
| C=C1C(c2ccc(Br)cc2)=CC(=O)N1c1csc2ccccc12 | 42.8% | 55.6% | 15 to 30% | ≤ 15% | ≤ 15% | ≤ 15% | 34.1% | 13.2% | 67.4% |
| C=C1C(c2ccccc2F)=CC(=O)N1c1cccc(C)c1 | 25.5% | 39.7% | ≤ 15% | ≤ 15% | ≤ 15% | ≤ 15% | 25.3% | 42% | 59.1% |
| C=C1C(c2ccccc2F)=CC(=O)N1CCCC | 33.5% | 34.2% | ≤ 15% | ≤ 15% | ≤ 15% | ≤ 15% | 38.2% | 52.2% | 55.3% |
| C=C1NC(=O)C=C1c1cccc(Cl)c1 | 54.7% | 69.4% | ≤ 15% | ≤ 15% | ≤ 15% | ≤ 15% | 26.3% | 47.3% | 73.3% |
| C=C1NC(=O)C=C1c1ccc(Br)cc1 | 66.9% | 75.2% | 15 to 30% | ≤ 15% | ≤ 15% | ≤ 15% | 63.1% | 62.5% | 82.3% |
| O=C1C=C(c2ccccc2)CN1 | 32.4% | 60.8% | ≤ 15% | ≤ 15% | ≤ 15% | ≤ 15% | 31.7% | 14.4% | 57.7% |
| C=C1NC(=O)C=C1c1ccc(CC)cc1 | 35.1% | 59.6% | ≤ 15% | ≤ 15% | ≤ 15% | ≤ 15% | 32.5% | 38.9% | 67.9% |
| C=C1NC(=O)C=C1c1cccc(C(F)(F)F)c1 | 57.1% | 67.9% | ≤ 15% | ≤ 15% | ≤ 15% | ≤ 15% | 35.4% | 50.3% | 74.4% |
| C=C1C(c2ccccc2F)=CC(=O)N1c1ccccc1 | 56.9% | 60.9% | ≤ 15% | ≤ 15% | ≤ 15% | ≤ 15% | 46.4% | 38.2% | 63.7% |
| O=C1C=C(c2cccc(F)c2)CN1 | 24% | 45.5% | ≤ 15% | ≤ 15% | ≤ 15% | ≤ 15% | 22.4% | 21.4% | 67.2% |
